Assay results taken from ChEMBL document CHEMBL2311425, “Histone deacetylase (HDAC) inhibitors with a novel connecting unit linker region reveal a selectivity profile for HDAC4 and HDAC5 with improved activity against chemoresistant cancer cells” (J Med Chem, 2013).

Tests used:
MDA-MB-231 [1] = experiment: Potentiation of 25 uM cisplatin-induced toxicity in 1 uM cisplatin resistant human MDA-MB-231 cells at 0.5 uM pretreated for 48 hrs followed by 1 uM cisplatin treatment by MTT assay; assay type: functional
MDA-MB-231 [2] = experiment: Potentiation of 25 uM cisplatin-induced toxicity in 1 uM cisplatin resistant human MDA-MB-231 cells at 0.25 uM pretreated for 48 hrs followed by 1 uM cisplatin treatment by MTT assay; assay type: functional
MDA-MB-231 [3] = experiment: Potentiation of 10 uM cisplatin-induced toxicity in 1 uM cisplatin resistant human MDA-MB-231 cells at 0.25 uM pretreated for 48 hrs followed by 1 uM cisplatin treatment by MTT assay; assay type: functional
A2780 [4] = experiment: Potentiation of 1 uM cisplatin-induced toxicity in 5 uM cisplatin resistant human A2780 cells at 0.5 uM pretreated for 48 hrs followed by 5 uM cisplatin treatment by MTT assay; assay type: functional
KYSE-510 [5] = experiment: Potentiation of 0.5 uM cisplatin-induced toxicity in 0.5 uM cisplatin resistant human KYSE-510 cells at 1.5 uM pretreated for 48 hrs followed by 0.5 uM cisplatin treatment by MTT assay; assay type: functional
CAL-27 [6] = experiment: Potentiation of 1 uM cisplatin-induced toxicity in 1 uM cisplatin resistant human CAL27 cells at 0.5 uM pretreated for 48 hrs followed by 1 uM cisplatin treatment by MTT assay; assay type: functional
MDA-MB-231 [7] = experiment: Potentiation of 5 uM cisplatin-induced toxicity in 1 uM cisplatin resistant human MDA-MB-231 cells at 0.25 uM pretreated for 48 hrs followed by 1 uM cisplatin treatment by MTT assay; assay type: functional
MDA-MB-231 [8] = experiment: Potentiation of cisplatin-induced toxicity in cisplatin resistant human MDA-MB-231 cells at 1 uM pretreated for 48 hrs followed by cisplatin treatment by MTT assay; assay type: functional
How it was run: (§1)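 Resistant sublines pretreated 48 h with 1 μM HDAC inhibitor, then cisplatin over a concentration range for 72 h; MTT viability read at 544/690 nm. Cisplatin IC50 from four-parameter logistic fit of pooled data (≥3 experiments, triplicate); shift factor = IC50 of cisplatin alone divided by IC50 of the combination.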

KYSE-510 [9] = experiment: Potentiation of cisplatin-induced toxicity in cisplatin resistant human KYSE-510 cells at 1 uM pretreated for 48 hrs followed by cisplatin treatment by MTT assay; assay type: functional; how it was run: as §1
A2780 [10] = experiment: Potentiation of cisplatin-induced toxicity in cisplatin resistant human A2780 cells at 1 uM pretreated for 48 hrs followed by cisplatin treatment by MTT assay; assay type: functional; how it was run: as §1
Histone deacetylase 11 = biological target: T1, Histone deacetylase 11 (Homo sapiens, UniProt Q96DB2); experiment: Inhibition of human HDAC11 by fluorescence assay
T1 sequence (Q96DB2 whole entry): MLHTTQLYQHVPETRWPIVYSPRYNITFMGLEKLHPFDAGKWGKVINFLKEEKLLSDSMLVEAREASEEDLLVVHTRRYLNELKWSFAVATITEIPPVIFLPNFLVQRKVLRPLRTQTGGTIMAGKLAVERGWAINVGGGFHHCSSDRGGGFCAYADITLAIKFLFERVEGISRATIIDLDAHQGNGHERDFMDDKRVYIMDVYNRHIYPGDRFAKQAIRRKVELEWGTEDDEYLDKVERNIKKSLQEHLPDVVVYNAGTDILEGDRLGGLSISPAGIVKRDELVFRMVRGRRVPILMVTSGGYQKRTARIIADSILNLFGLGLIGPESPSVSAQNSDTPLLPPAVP

Histone deacetylase 1 = Histone deacetylase 1 (Homo sapiens, UniProt Q13547); experiment: Inhibition of human HDAC1 by fluorescence assay
Sequence of Histone deacetylase 1 (Q13547 whole entry): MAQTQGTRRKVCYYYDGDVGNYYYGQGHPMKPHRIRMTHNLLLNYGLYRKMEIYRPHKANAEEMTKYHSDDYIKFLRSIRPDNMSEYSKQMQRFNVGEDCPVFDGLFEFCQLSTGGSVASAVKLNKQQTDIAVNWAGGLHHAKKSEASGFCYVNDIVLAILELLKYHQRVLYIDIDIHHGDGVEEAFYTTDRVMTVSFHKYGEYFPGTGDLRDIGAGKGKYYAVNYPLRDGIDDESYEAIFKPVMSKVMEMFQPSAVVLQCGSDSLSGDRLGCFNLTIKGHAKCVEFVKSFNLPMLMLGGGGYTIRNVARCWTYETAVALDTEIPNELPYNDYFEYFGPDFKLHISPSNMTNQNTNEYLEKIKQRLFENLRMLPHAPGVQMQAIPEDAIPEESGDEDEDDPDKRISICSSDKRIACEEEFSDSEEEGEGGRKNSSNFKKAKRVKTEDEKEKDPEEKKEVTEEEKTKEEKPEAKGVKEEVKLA

Histone deacetylase [11] = experiment: Inhibition of HDAC in cisplatin sensitive human KYSE-510 cells after 18 hrs by fluorescence assay; assay type: cell-based
Histone deacetylase [12] = experiment: Inhibition of HDAC in cisplatin resistant human A2780 cells after 18 hrs by fluorescence assay; assay type: cell-based
A2780 [13] = experiment: Potentiation of 20 uM cisplatin-induced toxicity in 5 uM cisplatin resistant human A2780 cells at 0.5 uM pretreated for 48 hrs followed by 5 uM cisplatin treatment by MTT assay; assay type: functional
KYSE-510 [14] = experiment: Potentiation of 8 uM cisplatin-induced toxicity in 0.5 uM cisplatin resistant human KYSE-510 cells at 0.5 uM pretreated for 48 hrs followed by 0.5 uM cisplatin treatment by MTT assay; assay type: functional
KYSE-510 [15] = experiment: Potentiation of 8 uM cisplatin-induced toxicity in 0.5 uM cisplatin resistant human KYSE-510 cells at 0.25 uM pretreated for 48 hrs followed by 0.5 uM cisplatin treatment by MTT assay; assay type: functional
MDA-MB-231 [16] = experiment: Potentiation of […] cisplatin-induced toxicity in 1 uM cisplatin resistant human MDA-MB-231 cells at 0.5 uM pretreated for 48 hrs followed by 1 uM cisplatin treatment by MTT assay; assay type: functional
A2780 [17] = experiment: Potentiation of 10 uM cisplatin-induced toxicity in 5 uM cisplatin resistant human A2780 cells at 1.5 uM pretreated for 48 hrs followed by 5 uM cisplatin treatment by MTT assay; assay type: functional
A2780 [18] = experiment: Potentiation of 10 uM cisplatin-induced toxicity in 5 uM cisplatin resistant human A2780 cells at 0.5 uM pretreated for 48 hrs followed by 5 uM cisplatin treatment by MTT assay; assay type: functional
A2780 [19] = experiment: Potentiation of 10 uM cisplatin-induced toxicity in 5 uM cisplatin resistant human A2780 cells at 0.25 uM pretreated for 48 hrs followed by 5 uM cisplatin treatment by MTT assay; assay type: functional
KYSE-510 [20] = experiment: Potentiation of 3.16 uM cisplatin-induced toxicity in 0.5 uM cisplatin resistant human KYSE-510 cells at 0.5 uM pretreated for 48 hrs followed by 0.5 uM cisplatin treatment by MTT assay; assay type: functional
MDA-MB-231 [21] = experiment: Potentiation of 40 uM cisplatin-induced toxicity in 1 uM cisplatin resistant human MDA-MB-231 cells at 0.5 uM pretreated for 48 hrs followed by 1 uM cisplatin treatment by MTT assay; assay type: functional
KYSE-510 [22] = experiment: Potentiation of 1 uM cisplatin-induced toxicity in 0.5 uM cisplatin resistant human KYSE-510 cells at 1 uM pretreated for 48 hrs followed by 0.5 uM cisplatin treatment by MTT assay; assay type: functional
CAL-27 [23] = experiment: Potentiation of 5 uM cisplatin-induced toxicity in 1 uM cisplatin resistant human CAL27 cells at 1.5 uM pretreated for 48 hrs followed by 1 uM cisplatin treatment by MTT assay; assay type: functional
CAL-27 [24] = experiment: Potentiation of 5 uM cisplatin-induced toxicity in 1 uM cisplatin resistant human CAL27 cells at 0.25 uM pretreated for 48 hrs followed by 1 uM cisplatin treatment by MTT assay; assay type: functional

Cc1cc(C)cc(C(=O)NOCCCCCC(=O)NO)c1
Activity (MDA-MB-231 [1]): Dose-dependent effect | fractional inhibitory concentration index (FICI) (MDA-MB-231 [1]): 0.79 | Activity (MDA-MB-231 [2]): Dose-dependent effect | Activity (MDA-MB-231 [3]): Dose-dependent effect | Activity (A2780 [4]): Dose-dependent effect | fractional inhibitory concentration index (FICI) (A2780 [4]): 0.85 | Activity (KYSE-510 [5]): Dose-dependent effect | fractional inhibitory concentration index (FICI) (KYSE-510 [5]): 0.06 | Activity (CAL-27 [6]): Dose-dependent effect | fractional inhibitory concentration index (FICI) (CAL-27 [6]): <0.2 | Activity (MDA-MB-231 [7]): Dose-dependent effect | fractional inhibitory concentration index (FICI) (MDA-MB-231 [7]): <0.2 | Activity (MDA-MB-231 [8]): Dose-dependent effect | fold change (FC) (MDA-MB-231 [8]): 3.53 | Activity (KYSE-510 [9]): Dose-dependent effect | fold change (FC) (KYSE-510 [9]): 18.8 | Activity (A2780 [10]): Dose-dependent effect | fold change (FC) (A2780 [10]): 4.02 | IC50 (Histone deacetylase 11): 852 nM | IC50 (Histone deacetylase 1): 320 nM | IC50 (Histone deacetylase [11]): 1000 nM | IC50 (Histone deacetylase [12]): 320 nM | Activity (A2780 [13]): Dose-dependent effect | fractional inhibitory concentration index (FICI) (A2780 [13]): 0.58 | Activity (KYSE-510 [14]): Dose-dependent effect | fractional inhibitory concentration index (FICI) (KYSE-510 [14]): 0.16 | Activity (KYSE-510 [15]): Dose-dependent effect | fractional inhibitory concentration index (FICI) (KYSE-510 [15]): 0.18 | Activity (MDA-MB-231 [16]): Dose-dependent effect | fractional inhibitory concentration index (FICI) (MDA-MB-231 [16]): 0.81 | Activity (A2780 [17]): Dose-dependent effect | fractional inhibitory concentration index (FICI) (A2780 [17]): 0.68 | Activity (A2780 [18]): Dose-dependent effect | fractional inhibitory concentration index (FICI) (A2780 [18]): 0.69 | Activity (A2780 [19]): Dose-dependent effect | fractional inhibitory concentration index (FICI) (A2780 [19]): 0.78 | Activity (KYSE-510 [20]): Dose-dependent effect | fractional inhibitory concentration index (FICI) (KYSE-510 [20]): 0.09 | Activity (MDA-MB-231 [21]): Dose-dependent effect | fractional inhibitory concentration index (FICI) (MDA-MB-231 [21]): 0.88 | Activity (KYSE-510 [22]): Dose-dependent effect | fractional inhibitory concentration index (FICI) (KYSE-510 [22]): 0.05 | Activity (CAL-27 [23]): Dose-dependent effect | fractional inhibitory concentration index (FICI) (CAL-27 [23]): 0.22 | Activity (CAL-27 [24]): Dose-dependent effect
